The source made the active and inactive calls. The calls are words filed in the database; no cut-off is given here.
Assays:
[1] = Antioxidant activity assessed as superoxide radical scavenging activity; format: functional
Summary of the method: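 Non-cellular assay; superoxide generated by oxidation of 50 µM hypoxanthine with 12 mU xanthine oxidase. Scavenging followed as the rate of nitroblue tetrazolium reduction to formazan. SC50 taken from dose-dependent curves of serial dilutions; superoxide dismutase as standard inhibitor.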

[2] = test system: RAW264.7; assay: Effect on inflammatory mediators in mouse RAW264.7 cells assessed as TNF-alpha accumulation at 20% IC50 after 24 hrs by ELISA; format: functional
[3] = test system: RAW264.7; assay: Effect on inflammatory mediators in LPS-stimulated mouse RAW264.7 cells assessed as COX-2 accumulation at 20% IC50 after 24 hrs by dot immunoblotting; format: functional
Summary of the method: (§1)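 20 µg lysate protein dot-blotted, probed with anti-mouse COX-2 or 5-LO, detected by HRP/OPD and normalised to β-actin.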

[4] = test system: RAW264.7; assay: Effect on inflammatory mediators in mouse RAW264.7 cells assessed as nitrite accumulation at 20% IC50 after 24 hrs by Griess assay; format: functional
[5] = test system: RAW264.7; assay: Effect on inflammatory mediators in LPS-stimulated mouse RAW264.7 cells assessed as PGE2 accumulation at 20% IC50 after 24 hrs by ELISA; format: functional
[6] = test system: RAW264.7; assay: Effect on inflammatory mediators in mouse RAW264.7 cells assessed as COX-2 accumulation at 20% IC50 after 24 hrs by dot immunoblotting; format: functional; summary of the method: as §1
[7] = test system: RAW264.7; assay: Effect on inflammatory mediators in LPS-stimulated mouse RAW264.7 cells assessed as 5-LO accumulation at 20% IC50 after 24 hrs by dot immunoblotting; format: functional; summary of the method: as §1
[8] = test system: RAW264.7; assay: Effect on inflammatory mediators in LPS-stimulated mouse RAW264.7 cells assessed as nitrite accumulation at 20% IC50 after 24 hrs by Griess assay; format: functional
[9] = Peroxyl radical scavenging activity assessed as trolox equivalents at 1 uM by ORAC assay
Summary of the method: (§2)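 β-Phycoerythrin fluorescence decay followed kinetically for 2 h at 37 °C with 1 µM compound, against peroxyl and hydroxyl radicals. One ORAC unit = net protection given by 1.0 µM Trolox.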

[10] = test system: RAW264.7; assay: Cytotoxicity against mouse RAW264.7 cells assessed as cell viability after 24 hrs by MTT assay; format: cell-based; details: RAW264.7, 24 h, in the assay text read “MTT assay” for “ultra gel clot assay”
Summary of the method: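 RAW 264.7 macrophages (5×10^4 cells/well) exposed 24 h at 37 °C to a range of compound concentrations, then read by MTT reduction to formazan, solubilised in acidic isopropanol. Viability expressed as mean % of untreated cells (n = 4); 1000 U/ml M-CSF as positive control. IC50 derived.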

[11] = Hydroxyl radical scavenging activity assessed as trolox equivalents at 1 uM by ORAC assay; format: functional; summary of the method: as §2
[12] = test system: RAW264.7; assay: Effect on inflammatory mediators in mouse RAW264.7 cells assessed as PGE2 accumulation at 20% IC50 after 24 hrs by ELISA; format: functional
[13] = test system: RAW264.7; assay: Effect on inflammatory mediators in mouse RAW264.7 cells assessed as 5-LO accumulation at 20% IC50 after 24 hrs by dot immunoblotting; format: functional; summary of the method: as §1
[14] = test system: RAW264.7; assay: Effect on inflammatory mediators in LPS-stimulated mouse RAW264.7 cells assessed as TNF-alpha accumulation at 20% IC50 after 24 hrs by ELISA; format: functional
[15] = test system: RAW264.7; assay: Effect on mouse RAW264.7 cell function assessed as FITC-LPS binding to macrophage after 15 mins by fluorimetry; format: functional, cell-based
Summary of the method: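 5×10^5 RAW 264.7 cells pre-incubated 15 min at 37 °C with compound in RPMI-1640 plus 10% FBS as the CD14/LBP source. FITC-LPS (200 ng/ml) then added for 1 h. After PBS wash, fluorescence read at ex 485/em 530 nm and median fluorescence intensity reported.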

[16] = test system: RAW264.7; assay: Induction of phagocytosis in mouse RAW264.7 cells assessed as phagocytic activity against FITC-zymosan after 1 hr by fluorimetry; format: functional, cell-based
Summary of the method: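 Cells at 1×10^5/well in phenol red-free RPMI-1640 rested 24 h, then given compound for 1 h. FITC-zymosan added for a further 1 h; cells washed three times and lysed with Triton X-100. Fluorescence read at 485/530 nm and expressed relative to untreated cells (100%).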

[17] = test system: RAW264.7; assay: Effect on inflammatory mediators in LPS-stimulated mouse RAW264.7 cells assessed as nitrite accumulation at 20 uM after 24 hrs by Griess assay; format: functional
Summary of the method: (§3)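 Cells in phenol red-free RPMI-1640 with 10% FBS treated 24 h with 20 µM compound, with or without LPS (1 µg/ml). Supernatant mixed 1:1 with Griess reagent for 10 min, A550 read against a sodium nitrite standard curve, then normalised to BCA protein.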

[18] = test system: RAW264.7; assay: Effect on inflammatory mediators in LPS-stimulated mouse RAW264.7 cells assessed as PGE2 accumulation at 20 uM after 24 hrs by ELISA; format: functional
Summary of the method: (§4)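 RAW 264.7 given 20 µM compound for 24 h, alone or together with LPS at 1 µg/ml. TNF-α and PGE2 in harvested supernatants quantified with commercial ELISA kits per manufacturer; four repeats, means reported.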

[19] = test system: RAW264.7; assay: Effect on inflammatory mediators in mouse RAW264.7 cells assessed as 5-LO accumulation at 20 uM after 24 hrs by dot immunoblotting; format: functional
Summary of the method: (§5)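 Cells treated 24 h with 20 µM compound, with or without LPS (1 µg/ml). 20 µg soluble lysate protein dot-blotted onto nitrocellulose and probed with rabbit anti-mouse COX-2 or 5-LO, HRP anti-rabbit secondary and OPD colour. Intensity normalised to β-actin dots; four repeats.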

[20] = test system: RAW264.7; assay: Effect on inflammatory mediators in LPS-stimulated mouse RAW264.7 cells assessed as COX-2 accumulation at 20 uM after 24 hrs by dot immunoblotting; format: functional; summary of the method: as §5
[21] = test system: RAW264.7; assay: Effect on inflammatory mediators in mouse RAW264.7 cells assessed as nitrite accumulation at 20 uM after 24 hrs by Griess assay; format: functional; summary of the method: as §3
[22] = test system: RAW264.7; assay: Effect on inflammatory mediators in mouse RAW264.7 cells assessed as COX-2 accumulation at 20 uM after 24 hrs by dot immunoblotting; format: functional; summary of the method: as §5
[23] = test system: RAW264.7; assay: Effect on inflammatory mediators in mouse RAW264.7 cells assessed as TNF-alpha accumulation at 20 uM after 24 hrs by ELISA; format: functional; summary of the method: as §4
[24] = test system: RAW264.7; assay: Effect on inflammatory mediators in mouse RAW264.7 cells assessed as PGE2 accumulation at 20 uM after 24 hrs by ELISA; format: functional; summary of the method: as §4
[25] = test system: RAW264.7; assay: Effect on inflammatory mediators in LPS-stimulated mouse RAW264.7 cells assessed as TNF-alpha accumulation at 20 uM after 24 hrs by ELISA; format: functional; summary of the method: as §4
[26] = test system: RAW264.7; assay: Effect on inflammatory mediators in LPS-stimulated mouse RAW264.7 cells assessed as 5-LO accumulation at 20 uM after 24 hrs by dot immunoblotting; format: functional; summary of the method: as §5

SMILES	SC50 [1] [µg/mL]	Activity [2] [pg]	Activity [3] [%]	Activity [4] [nmol]	Activity [5] [pg]	Activity [6] [%]	Activity [7] [%]	Activity [8] [nmol]	Activity [9]	IC50 [10] [µM]	Activity [11]	Activity [12] [pg]	Activity [13] [%]	Activity [14] [pg]	Activity [15]	Activity [16]	also measured
CC(C)c1ccc(-c2cc(-c3ccc4c(c3)CCCC4)nc(OCC(=O)NN)c2C#N)cc1	42.5	1364.75	92.6	440.24	3405.5	63.1	91.8	596.4	0.81	27.7	0.99	43.6	33.12	5754.5			
CCOC(=O)COc1nc(-c2ccc3c(c2)CCCC3)cc(-c2ccc(OC)c(OC)c2)c1C#N	55.7	66.57	68.7	2.65	2954.2	27.5	79.6	388.4	2.01	26.2	2.47	22.4	21.9	3945.11			
COc1ccc(-c2cc(-c3ccc4c(c3)CCCC4)[nH]c(=S)c2C#N)cc1OC	65.4	79.18	72.8	8.58	3309.3	12.3	85.4	380.12	0.9	29.4	0.85	28.66	18.3	4652.4			
COc1ccc(-c2cc(-c3ccc4c(c3)CCCC4)nc(NCc3ccccc3)c2C#N)cc1OC	38.4	2460.46	99.2	720.91	3010.66	46.3	94.7	915.9	2.95	4.9	3.54	31.29	30.2	5520.55	inactive	inactive	
CC(C)c1ccc(-c2cc(-c3ccc4c(c3)CCCC4)[nH]c(=S)c2C#N)cc1	10.2								4.32	> 100	5.41				Active	Active	Activity [17]: 25.58 nmol; Activity [18]: 1843.42 pg; Activity [19]: 14.2%; Activity [20]: 36.7%; Activity [21]: 12.66 nmol; Activity [22]: 18.2%; Activity [23]: 101.5 pg; Activity [24]: 41.84 pg; Activity [25]: 1458.16 pg; Activity [26]: 31.6%
